Test results: publication PMC8313742 (Molecular Metabolism, 2021)

How the values were obtained:
AMY3R cell line = type: binding, human; conditions: competition with […] 125I-sCT, AMY3R cells, triplicates
[1] = test system: obese male Sprague Dawley rats (HFD); assay: Acute food intake and body weight after single s.c. injection; type: in vivo, rat; conditions: HFD SD rats; for body weight change after single injection: single s.c. 3 nmol/kg, 96-hour profile, n = 4
Method in brief: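 Male Sprague Dawley rats on 60 kcal% fat diet from 5–6 weeks of age were used when obese (>500 g). They were allocated by body weight and given a single s.c. injection at time 0. Food intake and body weight were recorded daily for 96–144 h. tAUC (0–96 h) was calculated. n = 4–10 per group. One-way ANOVA with Tukey versus vehicle; mean ± SEM.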

HFD Sprague Dawley rats = assay: Chronic 4-week study in high-fat diet-fed Sprague Dawley rats; type: in vivo, rat; conditions: for tAUC, BW / tAUC, FI / Epididymal AT / Inguinal AT / Perirenal AT: 4 weeks, n = 6, mean ± SEM; for Epididymal AT / Inguinal AT / Perirenal AT: study end
Method in brief: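 Male Sprague Dawley rats fed 60 kcal% fat diet from 5–6 weeks old for 20 weeks were randomized by body weight (n = 6). Dosing was s.c. saline or test compound q.3.d. for 4 weeks. Body weight and food intake were taken daily, and tAUC calculated. Terminal OGTT (2 g/kg, 4 mL/kg p.o.) was run after 14-h fast, 24 h post-dose, with glucose iAUC. Epididymal, perirenal and inguinal fat were weighed.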

[2] = test system: Zucker diabetic fatty (fa/fa; ZDF) rats; assay: 8-week intervention study in ZDF rats; type: in vivo, rat; conditions: for tAUC, BW / tAUC, FI / Epididymal AT / Inguinal AT / Perirenal AT: n = 10, mean ± SEM; for Epididymal AT / Inguinal AT / Perirenal AT: study end; for HbA1c levels compared to vehicle / OGTT blood glucose iAUC compared to vehicle: KBP-066 […] q.d.; for HbA1c levels compared to vehicle: KBP-066A 1.5 and 3 nmol/kg q.3.d.; for vehicle-corrected reduction in HbA1c at the end of the study: dose not given; for OGTT blood glucose iAUC compared to vehicle: OGTT 1 g/kg after seven weeks, KBP-066A 0.75 and 3 nmol/kg q.3.d.
[3] = target: T1, Amylin 3 receptor (AMY3R; CHO K1 CALCR RAMP3) (Homo sapiens, UniProt O60896+P30988); assay: PathHunter β-arrestin recruitment reporter assay, amylin receptor; type: cell-based; conditions: 10% FBS (Table S1)
T1 sequence (P30988 25-474): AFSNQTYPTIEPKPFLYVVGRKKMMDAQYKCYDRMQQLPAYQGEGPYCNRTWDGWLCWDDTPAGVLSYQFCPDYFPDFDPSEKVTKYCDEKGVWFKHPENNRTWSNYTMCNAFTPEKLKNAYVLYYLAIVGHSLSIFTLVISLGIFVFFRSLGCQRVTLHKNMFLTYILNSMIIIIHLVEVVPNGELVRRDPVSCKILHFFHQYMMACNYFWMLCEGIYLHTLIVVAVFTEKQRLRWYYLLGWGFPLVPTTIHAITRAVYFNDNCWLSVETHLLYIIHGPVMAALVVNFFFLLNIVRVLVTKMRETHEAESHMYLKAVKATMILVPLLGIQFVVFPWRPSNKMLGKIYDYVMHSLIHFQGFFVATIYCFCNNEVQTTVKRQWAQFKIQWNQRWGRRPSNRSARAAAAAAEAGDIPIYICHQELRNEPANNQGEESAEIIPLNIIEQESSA
T1 sequence (O60896 24-148 partner): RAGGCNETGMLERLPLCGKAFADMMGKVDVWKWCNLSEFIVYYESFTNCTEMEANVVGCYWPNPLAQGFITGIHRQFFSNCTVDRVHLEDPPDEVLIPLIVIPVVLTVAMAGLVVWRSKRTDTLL

[4] = test system: obese male Sprague Dawley rats (HFD); assay: Acute gastric emptying rate; type: in vivo, rat; conditions: plasma acetaminophen, n = 8
Method in brief: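 Obese HFD-fed male Sprague Dawley rats were fasted overnight, then given s.c. test compound plus oral glucose bolus and acetaminophen at time 0. Tail-vein EDTA blood was taken at 0, 30, 60, 120 and 240 min. Plasma acetaminophen by ELISA served as gastric emptying estimate, expressed as % of vehicle. n = 8. One-way ANOVA/Tukey at 60 and 240 min; Kruskal–Wallis/Dunn at 30 and 120 min.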

[5] = single s.c. 36 nmol/kg, n = 6-10
[6] = 0.75 nmol/kg s.c. q.3.d., 8 weeks

Q: For “Ac-CSNLSTCXLGKLSQDLHRLQTYPKTDVGANAP-NH2 [KBP-066A]”, which “change of IC50 in 2% HSA compared to 0.01% HSA” value (AMY3R cell line) is on record?
A: Its value is 100 fold.

Q: What about the “effect on food intake and body weight” value ([1]; single s.c. 0.5 nmol/kg (lowest dose), n = 6-10) of the same substance?
A: Its value is “only had a minor effect on both parameters”.

Q: What about the “body weight change after single injection” value [1] of the same substance?
A: Its value is “still markedly reduced even 96 h post-injection”.

Q: What about the “duration of effect on body weight” value [1, 5] of the same substance?
A: Its value is 144 h.

Q: And the “duration of effect on food intake” value [1, 5]?
A: Its value is 120 h.

Q: And the “tAUC, BW” value (HFD Sprague Dawley rats; 1 nmol/kg s.c. q.3.d.)?
A: Its value is 2584 ± 7∗∗∗ g∗days^−1.

Q: And the “tAUC, FI” value (HFD Sprague Dawley rats; 1 nmol/kg s.c. q.3.d.)?
A: The value was 617 ± 10∗∗∗ g∗days^−1.

Q: What about the “Epididymal AT” value (HFD Sprague Dawley rats; 1 nmol/kg s.c. q.3.d.) of the same substance?
A: The value was 4.4 ± 1.0 g.

Q: What about the “Inguinal AT” value (HFD Sprague Dawley rats; 1 nmol/kg s.c. q.3.d.) of the same substance?
A: Its value is 2.8 ± 0.3 g.

Q: And the “Perirenal AT” value (HFD Sprague Dawley rats; 1 nmol/kg s.c. q.3.d.)?
A: Its value is 3.5 ± 0.9 g.

Q: What about the “tAUC, BW” value (HFD Sprague Dawley rats; 2 nmol/kg s.c. q.3.d.) of the same substance?
A: The value was 2452 ± 6∗∗∗¤ g∗days^−1.

Q: What about the “tAUC, FI” value (HFD Sprague Dawley rats; 2 nmol/kg s.c. q.3.d.) of the same substance?
A: Its value is 518 ± 6∗∗∗¤¤¤ g∗days^−1.

Q: What about the “Epididymal AT” value (HFD Sprague Dawley rats; 2 nmol/kg s.c. q.3.d.) of the same substance?
A: The value was 3.9 ± 1.1 g.

Q: What about the “Inguinal AT” value (HFD Sprague Dawley rats; 2 nmol/kg s.c. q.3.d.) of the same substance?
A: The value was 1.9 ± 0.5 g.

Q: What about the “Perirenal AT” value (HFD Sprague Dawley rats; 2 nmol/kg s.c. q.3.d.) of the same substance?
A: The value was 2.7 ± 0.7∗∗ g.

Q: What about the “tAUC, BW” value (HFD Sprague Dawley rats; 4 nmol/kg s.c. q.3.d.) of the same substance?
A: Its value is 2458 ± 8∗∗∗ g∗days^−1.

Q: What about the “tAUC, FI” value (HFD Sprague Dawley rats; 4 nmol/kg s.c. q.3.d.) of the same substance?
A: Its value is 532 ± 10∗∗∗¤¤ g∗days^−1.

Q: What about the “Epididymal AT” value (HFD Sprague Dawley rats; 4 nmol/kg s.c. q.3.d.) of the same substance?
A: Its value is 4.2 ± 1.2 g.

Q: What about the “Inguinal AT” value (HFD Sprague Dawley rats; 4 nmol/kg s.c. q.3.d.) of the same substance?
A: The value was 2.9 ± 1.4 g.

Q: And the “Perirenal AT” value (HFD Sprague Dawley rats; 4 nmol/kg s.c. q.3.d.)?
A: Its value is 2.8 ± 1.0∗∗ g.

Q: And the “OGTT glucose iAUC compared to vehicle” value (HFD Sprague Dawley rats; OGTT after four weeks, KBP-066A 1, 2, 4 nmol/kg q.3.d.)?
A: The value was “not statistically significant compared to vehicle”.

Q: And the “effect on fasting blood glucose levels” value ([2]; 0.75 nmol/kg q.3.d. (lowest dose), 8 weeks)?
A: The value was “minor”.

Q: And the “tAUC, BW” value [2, 6]?
A: The value was 6180 ± 67 g∗days^−1.

Q: And the “tAUC, FI” value [2, 6]?
A: The value was 3815 ± 135∗∗¤ g∗days^−1.

Q: What about the “Epididymal AT” value [2, 6] of the same substance?
A: The value was 3.7 ± 0.1 g.

Q: And the “Inguinal AT” value [2, 6]?
A: Its value is 4.8 ± 0.4 g.

Q: And the “Perirenal AT” value [2, 6]?
A: The value was 6.0 ± 0.3 g.

Q: And the “fasting blood glucose levels (tAUC) compared to KBP-066 q.d.” value ([2]; 3 nmol/kg q.3.d. (highest dose), 8 weeks)?
A: The value was “significantly improved”.

Q: And the “tAUC, BW” value ([2]; 3 nmol/kg s.c. q.3.d., 8 weeks)?
A: The value was 6409 ± 122 g∗days^−1.

Q: What about the “tAUC, FI” value ([2]; 3 nmol/kg s.c. q.3.d., 8 weeks) of the same substance?
A: The value was 2898 ± 61∗∗∗ g∗days^−1.

Q: And the “Epididymal AT” value ([2]; 3 nmol/kg s.c. q.3.d., 8 weeks)?
A: Its value is 4.7 ± 0.2 g.

Q: And the “Inguinal AT” value ([2]; 3 nmol/kg s.c. q.3.d., 8 weeks)?
A: Its value is 6.3 ± 0.7 g.

Q: And the “Perirenal AT” value ([2]; 3 nmol/kg s.c. q.3.d., 8 weeks)?
A: Its value is 6.7 ± 0.4 g.

Q: What about the “plasma insulin (tAUC) compared to KBP-066 q.d.” value ([2]; 8 weeks, 3 nmol/kg q.3.d.) of the same substance?
A: The value was “significantly preserved plasma insulin at higher levels”.

Q: And the “HbA1c levels compared to vehicle” value ([2]; 8 weeks)?
A: Its value is “significantly improved”.

Q: What about the “vehicle-corrected reduction in HbA1c at the end of the study” value ([2]; 8 weeks) of the same substance?
A: Its value is 46%.

Q: What about the “OGTT blood glucose iAUC compared to vehicle” value [2] of the same substance?
A: The value was “significantly reduced”.

Q: Which results are given for “Ac-CSNLSTCXLGRLSQDLHRLQTYPKTDVGANAP-NH2 [KBP-066]”?
A: fold lower EC50 than KBP-066A for the AMYR [3]: eight-fold; change of IC50 in 2% HSA compared to 0.01% HSA (AMY3R cell line): not affected by the difference in HSA concentration; body weight change after single injection [1]: completely returned to the baseline after 72 h; gastric emptying rate at 30 min ([4]; […] s.c., overnight fasted rats): reduced the gastric emptying rate; gastric emptying rate at 60 and 120 min ([4]; both doses 0.75 and […] s.c.): significantly did so; HbA1c levels compared to vehicle ([2]; 8 weeks): significantly improved; vehicle-corrected reduction in HbA1c at the end of the study ([2]; 8 weeks): 31%; OGTT blood glucose iAUC compared to vehicle [2]: significantly reduced
